Shown are actives, neighbours in structure and some others; about 2.1% of the full set was active somewhere.
bCat nuc transl – alters nuclear translocation of beta-catenin in HeLa cells | AID 1665 | immunofluorescence imaging | nuclear translocation activity, % at 5 µM | 0.3% of 190,000 active;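 active = nuclear translocation activity above 50% at 5 µM, with a well cell count of 50 or more; inconclusive = wells under 50 cells across six images, flagged as toxic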;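 note: per-cell ratio of nuclear to cytoplasmic median beta-catenin stain intensity; plate controls were DMSO negative control for no effect and GSK-3 inhibitor IX positive control for full effect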
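System: HeLa cells, endogenous beta-catenin; compound dosing: 5 µM primary single dose, 0.1% DMSO, 0.02–20 µM confirmation series; incubation: 24 h compound exposure at 37°C, 5% CO2; signal: beta-catenin immunofluorescence imaging with DAPI; evaluation: % activation, nuclear-to-cytoplasmic median beta-catenin signal ratio per cell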
Hsp70 act – Hsp70 transcriptional activation, primary screen | HeLa Hsp70 promoter luciferase reporter, luminescence; scaled: vehicle 0, proteasome-inhibitor control 100% | activation, % at 10 µM | 0.04% of 200,000 active | AID 1203;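 active = activation above the mean across all tested compounds plus 3 SD, cutoff set per campaign, cut at about 5.5% in these data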;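 note: 100% = MG132 at 30 µM as the positive control and 0% = DMSO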
MT stabilize HCS – stabilizes microtubules in HeLa cells; HeLa tubulin immunostaining HCS, 24 h; share of cells brighter than vehicle mean+2SD; % tubulin-high responders, % at 10 µM; 0.83% of 200,000 active;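 active = plate Z-score above 3 for both tubulin-high and condensed-nucleus cell shares, with cell loss under 80%, at 10 µM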;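 note: anti alpha tubulin signal scored within the nucleus-defined area of each cell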
Autophagy mod – autophagy modulation, high-content screen; MEF GFP-LC3 puncta imaging; test concentration mostly 10 µM; AID 463193; calls only at 10 µM (by protocol); 0.98% of 190,000 active;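 active = percentage of spot-positive cells more than 3 SD above its plate mean, without a fluorescence outlier flag or 80% toxicity; inconclusive = no clear call, values can overlap the other calls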;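 note: spot-positive cell cutoff set from DMSO-treated cells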
Dynein cargo inh – dynein cargo transport inhibition | 0.47% of 220,000 active | 3617.4 mouse cells, GR-EGFP nuclear translocation imaging; test concentration mostly 20 µM; stimulated with dexamethasone, 1 µM; active compounds read low | z-score, hits read low | AID 1381;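 active = plate z-score of nuclear minus cytoplasmic receptor signal below a set negative limit, without overly bright fluorescence or cell loss, cut at about -3.5 in these data, passing the limit was not always enough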;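 note: z-score of nuclear minus cytoplasmic ring GR-EGFP intensity difference per well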
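Buffer or medium: tet-free, stripped-serum medium; reagent: dexamethasone at 1.0 µM final, 30 min; incubation: 48 h induction, 1 h compound, 30 min dex at 37 °C; measured by: formaldehyde fixation, Hoechst nuclear stain, 10x automated fluorescence imaging; read-out: nuclear-to-cytoplasmic GR-EGFP distribution per well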
Dynein confirm – dynein cargo transport inhibition, confirmation | shares compounds with Dynein cargo inh | 3617.4 GR-EGFP nuclear translocation imaging, dexamethasone-induced | calls only at 20 µM | 69% of 1,000 active | AID 463116;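 active = inhibition of receptor movement into the nucleus at or above a set limit in both runs, with normal cell brightness and cell count; inconclusive = limit reached in only one run, brightness and count normal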;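 note: dexamethasone at 1 µM final in well for 30 min; nuclear minus cytoplasmic GR-EGFP mean intensity difference in channel 2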
* marks the source's active call; other numbers are inactive results; i = inactive; ? = inconclusive; nt = no result given; + = active, no number.

SMILES	bCat nuc transl	Hsp70 act	MT stabilize HCS	Autophagy mod	Dynein cargo inh	Dynein confirm
O=C(c1coc(=O)c(Br)c1)N1CCC(C(O)(c2ccccc2)c2ccccc2)CC1	4	nt	nt	nt	-4.5*	+
CC(C)CCn1c(=O)c2ccccc2n2c(CCl)nnc12	7	0	3	i	-4.5*	+
CN(C)CC(C(=O)c1ccccc1)c1ccccc1 (stereo not drawn)	nt	0	9	i	-3.7*	+
Cc1ccc(-n2nnnc2C(Cl)c2nnnn2-c2ccc(C)cc2)cc1	-3	0	6	i	-4.2*	+
COc1ccc(C(=O)/C=C/C(=O)N(CC(=O)NCCC(C)C)Cc2cccs2)c(O)c1	8	0	1	i	-6.1*	+
CS(=O)(=O)Nc1ccc(C2=NN(S(C)(=O)=O)C(c3ccccc3)C2)cc1 (stereo not drawn)	-1	0	6	i	-0.47	nt
Cc1ccc(SC(=O)c2c([N+](=O)[O-])c(C)nn2C)cc1	-2	nt	nt	nt	-4.2*	+
CCOc1cc(CNc2ccc(S(N)(=O)=O)cc2)cc(Cl)c1OC	-2	0	4	i	-0.37	nt
COc1cc(CCC(=O)N2CCN(c3ncccn3)CC2)cc(OC)c1OC	2	0	9	i	-0.21	nt
COC(=O)c1cc(NC(=O)c2cccc(Cl)c2)c(=O)oc1/C=C/Nc1cc(C)cc(C)c1	0	-1	5	+	-7.5	+
COc1ccc(C(=O)CSc2nc(N)nc(SC)c2C#N)cc1	2	0	2	i	0.13	nt
Cc1nn(C)c(Cl)c1CN1CCC(CO)(CCOc2ccccc2)CC1	-1	0	2	i	-0.83	nt
COC(=O)c1ccc(C(=O)OC)c(-n2c(=O)c3ccccc3c3ccccc3c2=O)c1	2	0	3	i	-5.1*	+
CCN1CC=C2C(C#N)=C(N)C(C#N)(C#N)C(CCc3ccccc3)C2C1 (stereo not drawn)	-7	0	6	+	-7.5	i
COc1cc(C(Nc2ccccn2)c2ccc3ccc(C)nc3c2O)cc(OC)c1O (stereo not drawn)	7	0	3	i	-3.6*	+
N=c1n(CCN2CCOCC2)c2ccccc2n1CC(O)COc1ccccc1 (stereo not drawn)	-4	0	5	i	0.51	nt
CCOC(=O)C(=Cc1ccc(OCc2ccc([N+](=O)[O-])cc2)c(OC)c1)C(=O)OCC	-4	0	9	i	-4.1*	+
O=c1[nH][nH]c(=O)n1-c1ccccc1	-4	0	3	i	-0.23	nt
CCOC(=O)c1nc2sc(C)c(C)c2c(=O)[nH]1	nt	0	4	i	-0.33	nt
CC1(C)COC(/C=C/c2ccc([N+](=O)[O-])cc2)=N1	32	1	18*	i	-4.1*	+
O=C(c1ccc2c3c(cccc13)CC2)C1CCCN(Cc2ccccn2)C1 (stereo not drawn)	-2	0	2	i	-0.73	nt
Cc1csc2ncnc(N3CCN(C(=O)Nc4ccc(OC(F)(F)F)cc4)CC3)c12	1	nt	nt	nt	0.8	nt
O=c1c2ccccc2nc(/C=C/c2ccc([N+](=O)[O-])o2)n1CCCO	6	1	3	i	-5.6*	+
O=C(NC1CC1)C1=C[C@@H](C2CC2)C[C@@H](OCc2ccc(CO)cc2)O1	1	nt	nt	nt	-1.3	nt
Cc1ccc(C(=O)NC(C#N)=C(Cl)Cl)cc1	0	2	6	i	-4.3*	+
SMILES	bCat nuc transl	Hsp70 act	MT stabilize HCS	Autophagy mod	Dynein cargo inh	Dynein confirm
CS(=O)(=O)c1[nH]nc(-c2ccccc2)c1C#N	1	nt	nt	nt	-0.46	nt
O=C(COc1ccc(S(=O)(=O)N2CCCC2)cc1)NCC1CCCO1 (stereo not drawn)	2	0	4	i	0.87	nt
Cc1ccc(C(=O)NCC#N)cc1	-1	0	2	i	0.16	nt
CC(C)(C)OC(=O)NCCCC[C@H](NC(=O)c1nc[nH]c1C(=O)NC(c1ccccc1)c1ccccc1)C(=O)OC(C)(C)C	4	0	2	i	-0.14	nt
Cc1ccc2nc(/C(C#N)=C\c3ccc(Oc4ccc(C(F)(F)F)cc4[N+](=O)[O-])cc3)[nH]c2c1	4	0	7	i	2.1	nt
COC(=O)c1ccc(NC(=O)c2cccc(C)c2[N+](=O)[O-])cc1	3	0	8	i	0.47	nt
Cc1cccc(C)c1NC(=S)NC(C)(C)CO	0	nt	nt	nt	1	nt
Cc1ccc(NC2=CC(=O)CC(c3ccc(Cl)cc3)C2)cc1 (stereo not drawn)	0	-1	4	i	0.24	nt
COCCCNc1nc2c(-c3ccc(Cl)cc3)nnn2c2ccccc12	4	0	3	i	-4.2*	i
O=C(Cc1ccc(S(=O)(=O)N2CCCCC2)s1)Nc1cccc2ccccc12	-2	0	4	i	-0.74	nt
O=C(Oc1ccccc1C(=O)Nc1ccccc1)c1ccc(Br)c([N+](=O)[O-])c1	nt	0	3	i	-3.9*	i
CCC1Oc2ccc(C)cc2N(CC(=O)N(Cc2cccnc2)Cc2ccc(C)o2)C1=O (stereo not drawn)	0	0	2	i	-3.7*	?
CCCC(CCC)=NNC(=O)CN(Cc1ccccc1)S(=O)(=O)c1ccccc1	-1	0	1	i	-0.11	nt
N=c1n(CCN2CCCCC2)c2ccccc2n1CC(=O)c1ccc(Cl)c(Cl)c1	1	nt	nt	nt	-3.6*	i
CC(C)N1C(=O)CCN(C=O)c2ccccc21	nt	0	3	i	1.2	nt
CCOC(=O)C(NC(=O)c1cccc(Cl)c1)(Nc1sc2c(c1C(N)=O)CCC2)C(F)(F)F (stereo not drawn)	0	0	2	i	-4.5*	+
O=C(CCl)Nc1cccc(S(=O)(=O)NC2=NCCC2)c1	10	nt	nt	nt	-0.81	nt
Cc1ccccc1NC(=O)c1cc([N+](=O)[O-])ccc1NCCN1C(=O)CCC1=O	-3	0	6	i	-1	nt
COCCNC(=O)/C(C#N)=C/c1cc(Br)c(O)c(OC)c1	-1	0	5	i	-0.86	nt
Cc1ccc(N(CCC#N)C(=O)CCl)cc1C	4	0	4	i	-4.4*	+
CCOC(=O)/C(=C\c1cccc(O)c1)c1nc2sc(C)c(C)c2c(=O)[nH]1	1	0	7	i	-4.4*	+
CCCCCn1c(=O)c2ccccc2n2c(CCl)nnc12	3	0	2	i	-6.5*	+
CCCCCCc1cc2cc(C(=O)NC)c(=N)oc2cc1O	nt	0	5	i	-7.5*	+
O=C1C(Cl)=C(N2CCCCC2)C(=O)C(Cl)=C1c1cnc(N2CCCCC2)s1	-1	0	3	i	-4.9*	+
N=C1C(c2nc(-c3ccc(Cl)cc3)cs2)=C(O)CN1CCCN1CCOCC1	2	0	8	i	-0.5	nt
